# Screening data (PubChem BioAssay)
# Sampled rows, rich in hits. Any-hit rate of the full collection: about 0.72%.
# TNAP act hiacc = activators of human TNAP at high phosphate acceptor concentration; purified TNAP, CDP-star luminescence, 1 M DEA, 30 min; active compounds read high; 0 = EDTA background, 1 = DMSO-only activity; activation factor at 20 µM; 200,000 tested, under 10 active; AID 1136;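 active = activation factor at least 2 at 20 µM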
#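 Measured by: Luminescent substrate turnover signal | Test system: Human TNAP | Input: TNAP 1/800 final | Dosing: 20 µM single point | Schedule: 30 min, room temperature | Controls: EDTA wells as negative control, DMSO wells as positive control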
# TNAP inh noacc = inhibitors of human TNAP without phosphate acceptor; P05186; purified TNAP, CDP-star luminescence, 30 min; inhibition, % at 20 µM; 0.26% of 200,000 active;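 active = tissue-nonspecific alkaline phosphatase inhibition above about 50% at 20 µM in the single-dose screen, limit read from the data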;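 also: 0% = DMSO negative control and 100% = EDTA positive control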
# Arbovirus inh = arbovirus infection inhibition; arbovirus infection cell-based antiviral screen; inhibition, % at 10 µM; 0.37% of 200,000 active; in the data active = inhibition above about 30%
# TNAP inh hiacc = inhibitors of human TNAP at high phosphate acceptor concentration; P05186; purified TNAP, CDP-star luminescence, 1 M DEA; inhibition, % at 20 µM; 0.03% of 200,000 active; AID 1135;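 active = over 50% inhibition of tissue-nonspecific alkaline phosphatase at 20 µM in the single-dose screen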;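 also: plate controls were DMSO wells for no effect and EDTA-quenched wells as full inhibition for full effect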
# PKD1 kinase inh = blocks activity of human protein kinase D1; Q15139; PKD1 kinase fluorescence polarization assay; inhibition, % (no concentration beside the values); 0.056% of 200,000 active; in the data active = inhibition above about 50%
# Target sequence (Q15139 whole entry, looked up): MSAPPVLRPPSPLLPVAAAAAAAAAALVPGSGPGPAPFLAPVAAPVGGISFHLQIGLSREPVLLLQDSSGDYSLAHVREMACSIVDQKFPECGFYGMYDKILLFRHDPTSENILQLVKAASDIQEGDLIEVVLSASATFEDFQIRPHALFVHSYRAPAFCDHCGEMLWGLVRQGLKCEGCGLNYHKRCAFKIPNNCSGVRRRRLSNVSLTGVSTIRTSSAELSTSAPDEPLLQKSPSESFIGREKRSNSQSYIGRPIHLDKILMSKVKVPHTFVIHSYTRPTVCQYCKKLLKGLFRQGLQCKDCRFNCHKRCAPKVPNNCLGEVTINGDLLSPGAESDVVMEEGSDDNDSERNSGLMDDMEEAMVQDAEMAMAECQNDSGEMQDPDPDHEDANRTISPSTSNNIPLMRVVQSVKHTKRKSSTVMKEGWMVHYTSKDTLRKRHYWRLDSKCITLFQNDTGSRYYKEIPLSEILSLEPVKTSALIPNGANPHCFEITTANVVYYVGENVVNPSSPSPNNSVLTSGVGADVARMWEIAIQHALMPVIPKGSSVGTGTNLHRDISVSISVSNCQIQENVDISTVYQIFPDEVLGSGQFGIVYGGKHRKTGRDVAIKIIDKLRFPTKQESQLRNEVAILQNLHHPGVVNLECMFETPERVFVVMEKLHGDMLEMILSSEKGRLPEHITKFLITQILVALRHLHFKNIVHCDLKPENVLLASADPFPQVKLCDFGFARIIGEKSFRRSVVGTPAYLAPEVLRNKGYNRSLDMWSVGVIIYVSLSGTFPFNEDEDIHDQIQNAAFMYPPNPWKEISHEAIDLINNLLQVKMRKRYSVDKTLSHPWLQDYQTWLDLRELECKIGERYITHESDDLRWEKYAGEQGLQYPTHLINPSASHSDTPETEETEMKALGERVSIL
# * hit, by the source's call; / = no result given.
SMILES,TNAP act hiacc,TNAP inh noacc,Arbovirus inh,TNAP inh hiacc,PKD1 kinase inh
COc1cccc(C(=O)Nc2nc(-c3ccc(S(=O)(=O)N4CCOCC4)cc3)cs2)c1,1.1,-0.5,-0.1,-8.5,-2.1
O=C1/C(=C/c2cccnc2)SC(=S)N1CC1CCCO1 (stereo not given),1,-21.6,1.8,0.4,-1.3
Cc1ccc(CN2CCc3c(OCC(=O)Nc4cc(C)ccc4C)cccc3C2=O)cc1,1,-7.3,8.1,3.6,-0.2
O=c1/c(=C/c2ccc(O)cc2)sc2n1CCCN=2,1,3.4,46.8*,4.1,-4.2
O=C(Nc1scc(-c2ccc(F)cc2)c1C(=O)O)c1ccco1,1,4.4,35.0*,-0.7,1.4
CCOc1cccc2sc(NN)nc12,0.8,3.8,38.2*,15.1,-7.0
CCCc1cc(=O)[nH]c(SCCCCN2C(=O)c3ccccc3C2=O)n1,1.1,-7.1,3.0,-5.0,108.7*
Cc1ccc(-c2csc(NC(=O)/C=C/c3ccco3)c2C(=O)O)cc1,1.1,-8.8,71.1*,-5.7,-0.2
O=c1/c(=C\c2ccc(F)cc2)sc2n1CCCN=2,1,-10.3,0.9,-2.8,4.0
COc1ccc(C2CC(=O)n3nc(C45CC6CC(CC(C6)C4)C5)nc3S2)cc1OC (stereo not given),1,88.4*,3.7,1.0,9.2
C(=N\Nc1ccccn1)/c1ccc2c(c1)OCCO2,1,-2.1,-15.1,1.3,1.6
O=C(CN1CCN(S(=O)(=O)c2ccc(F)cc2)CC1)c1ccc(O)c(O)c1,1,56.3*,-1.6,1.8,0.1
O=C(NC1CCCC1)C(=O)N(c1ccccc1F)C(C(=O)NCC1CCCO1)c1cccs1 (stereo not given),1.1,-7.2,2.1,-11.2,-9.0
Cc1ccc(C(=O)c2ccc([N+](=O)[O-])cc2)cc1,0.9,-1.2,-1.7,8.5,5.1
S=C(NCc1ccccc1)N1CCn2cccc2C1c1cccnc1 (stereo not given),1,-3.7,33.8*,1.4,0.4
Cc1nonc1C1CCCN1Cc1cn[nH]c1-c1ccc2c(c1)OCO2 (stereo not given),1.1,13.7,3.0,-5.0,-8.8
Cc1ccsc1/C=c1\sc2ncnn2c1=O,0.8,83.9*,-2.2,23.5,-9.0
Cc1ccc(/C([O-])=C(/C(=S)NCc2ccc3c(c2)OCO3)[n+]2ccc(N(C)C)cc2)c(C)c1,1,-15.6,-2.0,-4.5,-0.8
NC(=S)Nc1nc2ccccc2[nH]c1=O,0.8,70.7*,1.4,15.5,1.5
CCN1C(=O)/C(=C\c2ccc(-c3ccc([N+](=O)[O-])cc3OC)o2)SC1=Nc1cccc(C(=O)O)c1,0.9,12.5,3.4,7.7,-1.4
CC(=O)Nc1ccc(S(=O)(=O)NCC(=O)NCCc2ccc(S(N)(=O)=O)cc2)cc1,1,15.9,9.8,3.8,4.2
CCC(=O)n1nc(-c2cccnc2)nc1NCc1cccs1,1,69.0*,1.3,3.7,-2.1
COc1ccccc1/C=C1\NC(=S)N(CC2CCCO2)C1=O (stereo not given),1,0.8,-1.6,-2.1,1.4
CC(C)S(=O)(=O)C1=NSC2=NC(=O)/C(=C\c3ccc(-c4ccccc4)o3)C(=N)N21,0.9,9.7,33.1*,9.7,4.5
CCC(CC)C1C(C#N)=C(N)Oc2n[nH]c(C)c21 (stereo not given),1.1,18.5,-6.2,-6.7,-1.1
SMILES,TNAP act hiacc,TNAP inh noacc,Arbovirus inh,TNAP inh hiacc,PKD1 kinase inh
Cc1nnc(NC(=O)CSc2nc3ccccc3o2)s1,1,-6.2,2.9,-2.7,2.2
NC(=S)N=Nc1c(O)[nH]c2c(Br)cc(Br)cc12,0.9,-16.2,-17.7,13.1,0.5
NS(=O)(=O)c1cccnc1Nc1c(Cl)cccc1Cl,0.5,58.2*,-6.0,52.0*,-4.0
COc1ccc(C2CC(=O)N(C)c3ccccc3S2)cc1 (stereo not given),1,-11.2,-10.0,-4.2,-4.4
Brc1ccccc1/C=N/Nc1ccc2ccccc2n1,1,-53.6,39.2*,-0.3,6.3
COC(=O)c1ccccc1NC(=O)C1COc2ccccc2O1 (stereo not given),1,-7.0,11.8,-2.3,-4.5
COc1ccc(S(=O)(=O)N2CCN(c3ccccc3OC)CC2)cc1OC,1,-9.7,49.5*,-3.0,-4.7
CC(=O)n1nc(-c2cccnc2)nc1NCc1cccs1,1.1,57.4*,12.5,-5.8,-9.8
N#Cc1c(NC(=O)CSc2nnc(-c3ccccc3)o2)sc2c1CCCC2,0.4,4.1,31.7*,62.9*,-6.8
CCCCn1c(SCc2cccc([N+](=O)[O-])c2)nc2ccsc2c1=O,1,-4.0,34.4*,-4.2,-7.8
Cc1cccc(OCc2n[nH]c(=S)n2Cc2ccccc2)c1,1,16.2,3.0,-2.1,4.2
COc1ccc(CC(=O)N(C)C2CCCCC2)cc1S(=O)(=O)N1CCOCC1,1,-7.0,6.2,1.2,-7.9
COc1ccc(/C=N/NC(=O)c2cc(C34CC5CC(CC(C5)C3)C4)[nH]n2)cc1O,1,93.8*,-29.3,2.9,2.2
Cc1cc(C(=O)CSc2nncs2)c(C)n1Cc1ccco1,1,-0.9,-15.6,1.6,4.3
O=C(O)c1cccc(NN=C2c3ccccc3-c3ccccc32)c1,1,-9.8,69.4*,0.2,-5.3
CCOc1ccc(C2C3=C(CCCC3=O)Nc3nc(C(F)(F)F)nn32)cc1OC (stereo not given),1,-7.4,6.0,-0.8,-16.3
COc1ccc(-c2nc(N)n(C(C)=O)n2)cc1,1,42.1,3.8,0.5,-4.6
Cc1nc(Nc2ccccc2)sc1-c1ccccc1,1,-10.4,33.0*,-4.9,-11.1
O=C1/C(=C/c2ccc(O)c(O)c2)SC(=S)N1Nc1ccccc1,0.1,93.7*,-18.7,88.4*,1.8
Cc1[nH]nc2c1C(C1CC=CCC1)C(C#N)=C(N)O2 (stereo not given),1,72.4*,5.4,2.1,-2.7
CC(=O)Nc1ccc(NC(=O)COC(=O)c2cnccn2)cc1,1,-17.4,14.2,-4.1,-6.5
CCN=C1S/C(=C\c2ccc(-c3cccc(C(=O)O)c3)o2)C(=O)N1CC,1,0.8,40.8*,0.6,2.1
COc1cc2c(cc1NC(=O)CC1SC(N3CCCC3)=NC1=O)oc1ccccc12 (stereo not given),1,-5.7,33.2*,-2.6,11.5
Cc1ccc(SCC(=O)Nc2ccc(-c3nc4ccccc4[nH]3)cc2)cc1,1,-9.6,-4.6,-2.1,10.1
O=C(Nn1c(SCc2cccc([N+](=O)[O-])c2)nc2ccccc2c1=O)c1ccccc1,1,-10.2,39.0*,-0.9,-5.6
COc1ccc(-c2csc(NC(=O)c3ccc(OCC(=O)N4CCOCC4)c(OC)c3)n2)cc1,1,0.2,44.0*,3.1,-2.9
